# Source: PubChem BioAssay
# Rows were chosen to be rich in hits. Some 3.9% of all compounds tested hit in one or more screens of this group.
# TAAR1 agonist = agonists of human TAAR1 | activation, % at 3 µM | Q96RJ0 | 0.99% of 360,000 active | CHO RD-HGA16 TAAR1, Fluo-8 calcium fluorescence; vehicle wells 0%, saturating PEA agonist 100%;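 active = activation above the mean activation of all test compounds in the run plus 3 SD, cut at about 38% in these data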
# Target sequence (Q96RJ0 whole entry, looked up): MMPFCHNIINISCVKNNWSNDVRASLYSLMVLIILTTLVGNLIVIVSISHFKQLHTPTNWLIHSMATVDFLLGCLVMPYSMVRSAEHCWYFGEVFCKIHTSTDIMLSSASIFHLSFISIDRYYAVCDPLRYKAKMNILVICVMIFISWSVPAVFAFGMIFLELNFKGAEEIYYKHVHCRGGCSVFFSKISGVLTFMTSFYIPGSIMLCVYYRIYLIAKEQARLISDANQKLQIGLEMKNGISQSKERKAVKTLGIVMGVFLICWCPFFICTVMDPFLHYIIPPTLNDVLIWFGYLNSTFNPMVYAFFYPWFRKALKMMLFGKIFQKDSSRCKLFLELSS
#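 Benchmarks: low control DMSO, high control PEA (EC100); System: CHO RD-HGA16 cells carrying human TAAR1 plus Gα16; Detection: Fluo-8 fluorescence, 5 s baseline then 140 s kinetic read; Schedule: 17-24 h plating, Fluo-8 75 min 37 °C, 30 min RT; Read-out basis: % activation from peak over basal fluorescence ratio, DMSO-to-PEA scaled.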
# CRFR2-BP ag = CRF-BP/CRF-R2 complex agonism. HEK293 CRF-R2/CRF-BP, calcium dye fluorescence (FLIPR); percent of saturating CRF peptide response. activation, % at 13.2 µM. 0.46% of 350,000 active;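 active = activation of at least 50%, plus an integration ratio under a set limit after plate pattern correction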;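 note: plate controls were neutral control wells without compound for no effect and CRF at EC100 for full effect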
# TMEM16A inh = blocks the mouse calcium-activated chloride channel TMEM16A. Q8BHY3. HEK293 TMEM16A/YFP iodide influx fluorescence, ionomycin. normalized B-score (activity score, 25-100; higher = stronger inhibition) at 10 µM. 1.2% of 310,000 active;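 active = ratio plate-corrected score three or more library SD toward inhibition, starting fluorescence score within five deviations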;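 note: score derived from kinetic fluorescence span divided by baseline fluorescence per well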
# TAAR1 antagonist = antagonists of human TAAR1; Q96RJ0; CHO RD-HGA16 TAAR1, Fluo-8 calcium fluorescence, antagonist; inhibition, % at 3 µM; 1.5% of 360,000 active; AID 624466;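 active = inhibition above a per-plate cutoff, the mean inhibition of test compounds on that plate plus 3 SD, cut at about 49% in these data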;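 note: 0% = DMSO plus EC80 beta-PEA response and 100% = DMSO alone without agonist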
#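 test system = CHO RD-HGA16 cells bearing hTAAR1 | replication = singlicate | controls = DMSO-only wells and EC80 β-PEA-stimulated wells | reagent = EC80 β-phenethylamine stimulus | read-out basis = percent inhibition of PEA-evoked calcium signal, max/basal emission ratio | schedule = seeding 17-24 h prior, 75-min 37 °C, 30-min RT dye loading | signal = kinetic Fluo-8 calcium fluorescence measurement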
# CRFR2-BP antag = CRF-BP/CRF-R2 complex antagonism; HEK293 CRF-R2/CRF-BP, CRF-induced calcium fluorescence; inhibition, % at 11.8 µM; 0.59% of 350,000 active;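 active = inhibition of the ligand-induced calcium signal above about 50% at the single tested concentration, limit read from the data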
# TMEM16A act = activators or potentiators of mouse TMEM16A chloride channel; AID 623877; 0.3% of 340,000 active; Q8BHY3; B-score at 10 µM; HEK293 TMEM16A/YFP-H148Q/I152L, iodide quench fluorescence; stronger effect = lower value;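 active = fluorescence-ratio B-score plate-corrected deviation score at least 3 library SD below zero, with starting fluorescence score within 5 deviations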;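 note: channel opened by trigger with iodide after compound preincubation; score built on the fluorescence ratio of max minus min over baseline; more negative score means more quench and so TMEM16A activation or potentiation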
# * = called active by the depositor; i = inactive; . = no result shown.
SMILES,TAAR1 agonist,CRFR2-BP ag,TMEM16A inh,TAAR1 antagonist,CRFR2-BP antag,TMEM16A act
Cc1ccc(Nc2nc(N3CCOCC3)c3ccccc3n2)cc1,31.7,0.4,i,23.9,15.2,i
CCC1=NN(C(=O)c2ccc(Cl)cc2)C(O)(c2ccc(C)cc2)C1 (configuration not stated),0.4,-0.1,i,4.4,10.1,i
Cc1cc(C2C(C#N)=C(N)SC(N)=C2C#N)c(C)s1,.,104.0*,i,.,-84.9,i
CSCCC1NC(=O)N(CC(=O)N2N=C(c3ccc(Cl)cc3)CC2c2ccco2)C1=O (configuration not stated),5.0,0.6,25*,10.4,-13.1,i
Cc1c(C=NCCOCc2ccccc2)cnn1C,41.7*,-1.2,i,24.5,16.1,i
Cc1noc(NS(=O)(=O)c2ccc(N/C=C\C(=O)c3cccc4ccccc34)cc2)c1C,10.4,-3.6,i,29.2,56.1*,i
OCCNC(=S)NCCc1ccccc1,13.8,0.5,i,-10.6,-12.7,i
CCOC(=O)c1ccc(NC(=O)CN(c2ccc(C)cc2)S(=O)(=O)c2c(C)n[nH]c2C)cc1,33.8,14.7,i,51.9*,-21.1,i
Clc1ccc(-c2csc(N3CCOCC3)n2)cc1,3.9,-6.5,.,11.4,77.0*,i
Cc1cc(C)c(NC(=O)CSc2nnc(-c3ccco3)n2N)c(C)c1,9.1,2.8,i,-9.5,21.7,i
CCCN1CCc2c(sc(NC(=S)NC(=O)c3ccccc3)c2C#N)C1,12.5,148.0*,i,16.3,-177.6,-5.41*
Cc1ccccc1CCNC(=O)CCn1nc(C)c2c(C)n(-c3ccccc3)nc2c1=O,0.8,0.7,i,-19.6,-3.5,i
CC(C)Oc1cc(F)ccc1-c1cc(C(=O)Nc2cccc(C(F)(F)F)c2)[nH]n1,1.1,.,.,55.2*,.,.
COCCNC(=O)C(=O)NCC1OCCN1S(=O)(=O)c1cccs1 (configuration not stated),4.2,2.2,i,-2.4,19.7,i
CC(C)(C)c1ccc(S(=O)(=O)Nc2ccc(Cc3ccncc3)cc2)cc1,46.2*,16.4,i,39.4,-43.8,i
Cn1c(SCC(=O)NN2C(=O)NC(C)(c3ccccc3)C2=O)nnc1-c1ccncc1 (configuration not stated),8.9,2.8,.,-10.3,5.0,i
CCOc1ccccc1/C=C/C(=O)N1CCN(C(=O)c2ccco2)CC1,1.0,-2.9,.,11.8,-13.2,i
Fc1ccc(N2CCN(Cc3nnc(-c4ccccc4)o3)CC2)cc1,0.0,-1.9,i,-1.9,-7.8,i
C=CCn1c(C)cc(C(=O)CSc2ccc(NC(C)=O)cc2)c1C,1.8,-0.5,i,0.8,-2.6,i
Cc1cccc(C)c1NC(=S)Nc1ccc(F)cc1,9.0,0.7,i,0.8,60.0*,i
O=C(CN1CCN(c2ccccc2O)CC1)Nc1ccccc1C(=O)NCCc1ccccc1,17.6,1.1,.,60.7*,-4.5,i
CC(NC(=S)NC1CCC(C(C)(C)C)CC1)c1ccccc1 (configuration not stated),2.7,-0.5,100*,11.6,-9.8,i
O=S(=O)(Cc1cc(Cl)nc(-c2ccncc2)n1)c1ccccc1,9.0,1.7,i,1.5,13.2,-4.66*
Cc1cc(C)cc(NC(=O)C(=S)NCc2ccccc2)c1,0.2,10.9,i,-12.3,-1.8,i
CC(Oc1ccc2c3c(c(=O)oc2c1)CCC3)C(=O)NCC1CCC(C(=O)O)CC1 (configuration not stated),2.2,1.2,i,-34.6,11.0,i
SMILES,TAAR1 agonist,CRFR2-BP ag,TMEM16A inh,TAAR1 antagonist,CRFR2-BP antag,TMEM16A act
O=C(CSc1nc(Nc2ccccc2)nc(N2CCOCC2)n1)NC1CCCCC1,1.6,-1.5,i,-8.0,-25.8,i
CC(C)(C)C(=O)/C(=C\c1ccc([N+](=O)[O-])cc1)n1cncn1,.,.,i,.,.,.
O=C1c2ccccc2S(=O)(=O)N1Cc1nnc(-c2ccccc2Br)o1,36.9,-6.3,.,0.5,-13.8,i
O=C(Nc1ccc(Cl)cc1)Nc1ccccc1NS(=O)(=O)c1cccs1,14.6,19.8,100*,9.0,11.8,i
CN1C(=O)/C(=C\c2cc(N=Nc3ccccc3)ccc2O)SC1=S,2.4,3.5,100*,-5.5,31.7,i
O=C(C1CCN(S(=O)(=O)c2ccccc2)CC1)N1CCN(Cc2ccccc2)CC1,4.7,-0.5,i,-19.5,-2.0,i
C=CC[C@H](CC(=O)N(CCO)Cc1ccccc1)C(=O)NC[C@H](OC(=O)[C@@H](CC=C)Cc1ccc(F)cc1)c1ccccc1,27.6,3.1,.,90.3*,-0.6,i
COc1ccc(CN(C)C(=O)C(Cc2ccccc2)NC(=O)c2ccccc2)cc1F (configuration not stated),14.4,-0.4,.,73.3*,0.4,i
Cc1ccc(S(=O)(=O)/N=C2/NC(=O)/C(=C/c3cc([N+](=O)[O-])ccc3O)S2)cc1,30.4,66.8*,i,37.5,-137.2,i
CCCC(=O)Nc1ccc(-c2csc(N/N=C\c3ccncc3)n2)cc1,14.8,-1.0,i,60.4*,-0.3,i
COc1cc(OC)c(OC)cc1CNC(=O)c1ccc(S(=O)(=O)N2CCCCC2)cc1,-0.3,-1.4,.,5.3,3.9,i
Cc1[nH]n(-c2ncc(-c3ccc(Cl)cc3)s2)c(=O)c1C(c1ccc(Cl)cc1)C(C#N)C#N (configuration not stated),.,11.1,100*,.,35.9,i
COC(=O)c1nnn(Cc2ccccc2)c1N,3.7,-3.4,i,-14.0,-6.7,i
CCOC(=O)c1c(C)[nH]c(C(=O)NNC(=O)c2ccccc2)c1C,.,-2.4,i,.,11.5,i
